What all share (format): cell-based
The subject of one test is HeLa cells. Put plainly: MTT cytotoxicity assay, HeLa. The note with it: Homo sapiens, read-out: IC50 Hela. In outline: (§1)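 Human lines were grown in RPMI 1640 with 10% FBS at 37 °C and 5% CO2; MCF-7 medium also had glutamine, HEPES and pyruvate. Log-phase cells were seeded, preincubated for 24 h, then treated for 72 h with DMSO-dissolved test compound at 0, 1.25, 2.5, 5, 10 or 20 μM. MTT (5 mg mL−1 stock) was added for 4 h, formazan was dissolved in DMSO and OD was read at 550 nm.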

For the next test, the system named is HepG2 cells. Put plainly: MTT cytotoxicity assay, HepG2. As to conditions: Homo sapiens, HepG2, read-out: IC50 HepG2. In outline:
as §1
(In general: Formazan colour is commonly taken as a measure of viable cells.)

The next test deals with SKOV3 cells. Put plainly: MTT cytotoxicity assay, SKOV3. The note with it: Homo sapiens, SK-OV-3, read-out: IC50 SKOV3. An outline of the steps:
as §1

What is called IC50 is the concentration that gives 50% inhibition.

On to `CC(=O)O[C@H]1C(=O)[C@@]2(C)[C@H]([C@H](OC(=O)c3ccccc3)[C@]3(O)C[C@H](OC(=O)[C@H](O)[C@@H](NC(=O)c4ccccc4)c4ccccc4)C(C)=C1C3(C)C)[C@]1(OC(C)=O)CO[C@@H]1C[C@@H]2O` [Paclitaxel], for which the IC50 in the test on HeLa cells came to 3 nM; in the test on HepG2 cells it was 1.5 nM; with SKOV3 cells, 3.8 nM.

Values taken from article PMC9076386 (RSC Advances, 2019).
